Screening results as filed in PubChem BioAssay.
RGS4 pot = RGS4 potentiators or activators, primary screen, cell-based, HEK293 M3R inducible RGS4, calcium flux. carbachol calcium flux Fluo4; stronger effect = lower value. B-score at 10 µM. hit rate 0.92% among 310,000. AID 463111, 2010;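 active = B-score of the integrated calcium signal more than 4 SD below the library mean, with starting fluorescence not abnormally high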;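 note: negative B-score means reduced calcium response which marks RGS4 activation or potentiation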
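System – HEK293 FlpIn-TREx cells, stable M3R, doxycycline-inducible RGS4 · Reagent – ECmax carbachol challenge · Times – compound preincubation 20 min at room temperature before agonist · Technique – Fluo4 fluorescence kinetic imaging of calcium · Measure – B score of integrated Fluo4 ratio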
RGS4 block = RGS4 inhibitors, primary screen, cell-based, HEK293 M3R inducible RGS4, calcium flux | B-score at 10 µM | hit rate 0.45% among 310,000 | Regulator of G-protein signaling 4 (Homo sapiens), P49798 | Fluo-4 calcium flux; stronger effect = higher value; triggered by carbachol at its EC20;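 active = B-score, a plate-corrected calcium signal, over three deviations above library mean, with baseline fluorescence within five deviations of library mean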;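 note: RGS4 expression induced by doxycycline in cells with stable M3 receptor; B-score is computed from the integrated fluorescence ratio over baseline after carbachol; higher B-score means a larger calcium signal and so more RGS4 inhibition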
Target sequence (P49798 whole entry, looked up): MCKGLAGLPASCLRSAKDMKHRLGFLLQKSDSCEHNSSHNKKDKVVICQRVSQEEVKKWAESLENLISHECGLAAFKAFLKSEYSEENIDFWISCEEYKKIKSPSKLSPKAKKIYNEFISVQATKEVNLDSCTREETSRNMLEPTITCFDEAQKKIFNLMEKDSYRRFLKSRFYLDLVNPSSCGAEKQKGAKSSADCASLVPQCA
MrgX1 agonist = agonists of human MrgX1 receptor, primary screen, HEK293 cells, Fluo-4 calcium flux | AID 588627, 2011 | Fluo-4 calcium fluorescence, agonist mode; stronger effect = higher value | B-score at 10 µM | hit rate 0.44% among 310,000 | Mas-related G-protein coupled receptor member X1 (Homo sapiens), Q96LB2;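 active = calcium response B-score plate-corrected fluorescence ratio at least 3 library SD, with starting fluorescence B-score inside 5 SD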
Target sequence (Q96LB2 whole entry, looked up): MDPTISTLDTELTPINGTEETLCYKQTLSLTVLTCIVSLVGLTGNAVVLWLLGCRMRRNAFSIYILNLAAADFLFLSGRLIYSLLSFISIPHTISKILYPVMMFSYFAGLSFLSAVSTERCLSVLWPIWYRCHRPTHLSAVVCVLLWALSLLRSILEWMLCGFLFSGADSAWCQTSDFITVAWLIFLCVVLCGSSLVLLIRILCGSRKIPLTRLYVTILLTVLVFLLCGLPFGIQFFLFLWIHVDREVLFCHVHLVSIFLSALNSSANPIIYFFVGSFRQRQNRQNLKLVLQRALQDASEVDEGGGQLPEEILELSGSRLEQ
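Test system: HEK293 cells stably expressing human MrgX1 receptor; Input: fifteen thousand cells per well; Dosing: compound delivered in addition one of three; Schedule: overnight seeding, then 1 h dark dye loading; Technique: Fluo-4 NW calcium fluorescence; Measure: B-scored fluorescence response ratio; Controls: positive and negative controls per plate.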
MrgX1 antag = antagonists of human MrgX1 receptor, primary screen, HEK293 cells, Fluo-4 calcium flux; B-score at 10 µM; hit rate 1.3% among 310,000; BAM8-22 antagonism; stronger effect = lower value; Mas-related G-protein coupled receptor member X1 (Homo sapiens), Q96LB2;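 active = calcium-response B-score plate-corrected more than 3 library SD below zero, starting fluorescence within 5 deviations, no agonist response on first addition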;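 note: peak minus trough fluorescence over baseline after final BAM8-22 challenge near maximal dose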
MrgX1 allo act = positive allosteric modulators of MrgX1, primary screen, HEK293 cells, Fluo-4 calcium flux; FDSS; stronger effect = higher value; Mas-related G-protein coupled receptor member X1 (Homo sapiens), Q96LB2; B-score at 10 µM; hit rate 0.63% among 310,000; AID 588675, 2011;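 active = plate-corrected calcium response at least 3 library SD above typical, normal starting fluorescence, not activating the receptor alone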;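 note: compound read alongside a low EC10 to EC30 dose of BAM8-22 agonist; peak minus trough fluorescence over baseline measured at the second addition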
Cl transport mod = KCC2 cotransporter modulators, thallium flux, primary screen, cell-based, HEK293 KCC2, FluoZin-2 fluorescence, MLSMR | KCC2 cells, thallium flux FluoZin-2 fluorescence | hit rate 2.2% among 190,000 | Solute carrier family 12 member 5 (Homo sapiens), Q9H2X9 | B-score of Tl+ flux slope (higher = more flux/activation; lower = inhibition) at 10 µM | AID 1456, 2008;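 active = thallium flux slope and its plate-corrected score both differing from the plate sample mean at a set confidence after two filtering rounds, in either direction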;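 note: slope of fluorescence scaled to starting intensity during 10 to 20 s after thallium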
KCC2 sec1 = KCC2 modulators in sodium-free buffer, confirmation, cell-based, HEK293 KCC2, thallium flux, secondary assay. shares compounds with Cl transport mod. FluoZin2 fluorescence; stronger effect = higher value. normalised thallium flux (F/F0 slope) at 10 µM. hit rate 15% among 3,700. AID 1713, 2009;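 active = thallium flux slope above the same plate's solvent-only control mean plus 3 SD; inconclusive = the two replicate wells disagree; inactive = no significant difference from solvent-only control wells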
KCC2 bumet counter = thallium flux persisting under bumetanide in KCC2 cells, confirmation, counter-screen for KCC2 modulator project, cell-based, HEK293 KCC2, FluoZin2, secondary assay 3; shares compounds with Cl transport mod; hit rate 49% among 3,700; normalized thallium flux at 10 µM; HEK293-KCC2 + bumetanide/ouabain; stronger effect = higher value; AID 1714, 2009;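 active = thallium entry rate above the same plate's blocked-transporter control wells by more than 3 SD; inconclusive = the two repeat wells disagree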;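 note: raw slope of fluorescence over initial fluorescence between 10 and 20 s after thallium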
KCC2 secondary2 = KCC2 modulators without ouabain present, confirmation, cell-based, HEK293 KCC2, thallium flux, FluoZin2, secondary assay 2; shares compounds with Cl transport mod; AID 1715, 2009; hit rate 23% among 3,700; normalized thallium flux at 10 µM; thallium flux FluoZin2 fluorescence; actives lie on both sides; F/F0 rise rate, 10–20 s post-thallium;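 active = thallium flux slope more than 3 SD above or below the plate's solvent-only control mean, mostly below; inconclusive = the two repeat wells disagreed; inactive = no significant shift from solvent-only controls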;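 note: raw slope with 0.1% DMSO as baseline and bumetanide as block control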
HEK293 Tl flux = thallium flux modulation in parental HEK cells, confirmation, counter-screen for KCC2 modulator project, cell-based, counterscreen 1 | shares compounds with Cl transport mod | HEK293 parental cells, thallium flux FluoZin2, ouabain; baseline-ratio fluorescence slope, 10–20 s after thallium | thallium flux rate (normalised fluorescence) at 10 µM | hit rate 46% among 3,700 | AID 1716, 2009;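 active = thallium flux rate significantly above the same plate's solvent-only control wells, beyond their mean plus 3 SD; inconclusive = the two replicate wells gave conflicting results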
KCC2 retest ouab = KCC2 inhibitors and activators, ouabain retest, confirmation, HEK-KCC2 cells; shares compounds with Cl transport mod; HEK293-KCC2, thallium flux FluoZin2 fluorescence; bidirectional: low = inhibitor, high = activator; raw Tl+ flux slope (below DMSO = inhibition, above = activation) at 10 µM; hit rate 48% among 3,700; AID 1717, 2009;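 active = thallium flux slope beyond 3 SD from same-plate DMSO control mean in most replicates, usually higher, sometimes lower; inconclusive = repeat tests gave conflicting results; inactive = no significant difference from controls in most replicates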;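 note: slope of initial-normalized fluorescence between seconds 10 and 20 after thallium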
HEK293 Tl flux2 = native HEK Tl+ uptake effects, second counter-screen – HEK cells, counterscreen 2, counter-screen for KCC2 modulator project, confirmation; shares compounds with Cl transport mod; HEK293 parental, thallium flux FluoZin-2 fluorescence slope; thallium flux slope at 10 µM; hit rate 33% among 3,700; AID 1718, 2009;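 active = thallium flux slope above the same plate's solvent-control mean plus 3 SD in both duplicate wells; inconclusive = duplicate wells that disagreed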;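 note: run without ouabain in cells lacking the KCC2 cotransporter; slope of fluorescence scaled to its starting value between 10 and 20 s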
Starred values were filed as active, the others as inactive; i = inactive; ? = inconclusive; . = not tested or not shown. A selection: hits, their analogues and other compounds. The true share with any hit is near 4.7%.

SMILES | RGS4 pot | RGS4 block | MrgX1 agonist | MrgX1 antag | MrgX1 allo act | Cl transport mod | KCC2 sec1 | KCC2 bumet counter | KCC2 secondary2 | HEK293 Tl flux | KCC2 retest ouab | HEK293 Tl flux2
CCCCn1nnnc1SCC(=O)NC1CCCCC1 | i | i | i | i | i | . | . | . | . | . | . | .
c1coc(CNc2c3c(nc4ncnn24)CCCC3)c1 | i | i | i | i | i | 4.99* | 0.00666 | 0.00424 | 0.0273 | 0.00715 | 0.0178 | 0.00929
COc1cc2c(cc1NC(=O)CSc1ccccn1)oc1ccccc12 | i | i | i | i | i | -4.83* | 0.00796 | 0.00592 | 0.0284 | 0.00702 | 0.019 | 0.00855
S=c1[nH]nc(COc2ccccc2)n1/N=C/c1ccc(Br)s1 | i | i | i | i | i | 50.5* | ? | 0.0774* | 0.0339 | 0.0217* | 0.0269* | 0.0255*
O=C(CCN1CCN(c2ccccc2F)CC1)Nc1ccc(F)cc1 | i | i | i | i | i | . | . | . | . | . | . | .
O=C(Nn1cnnc1)c1ccc(F)cc1 | i | i | i | i | i | . | . | . | . | . | . | .
COn1c(-c2ccc(Cl)cc2)nc2ncccc21 | i | i | i | i | i | . | . | . | . | . | . | .
COc1cccc(C(=O)OCC(=O)NC(=O)NC2CCCC2)c1O | i | i | i | i | i | 10.8* | 0.01 | 0.017* | 0.0345 | 0.0203* | 0.0265* | 0.0144*
COc1cc(C(=O)NNC(=S)NC(=O)c2ccc(Cl)cc2)cc(OC)c1OC | i | i | i | i | i | 13.5* | 0.0165* | 0.0282* | 0.0377 | 0.0169* | 0.0332* | 0.012*
Cc1ccc(-n2[nH]c(C)c(C=Nc3ccc(C)cn3)c2=O)cc1 | i | i | i | i | i | 9.4* | 0.0107 | 0.0198* | 0.0334 | 0.0224* | ? | 0.0135*
CCOC(=O)C(=O)Nc1ccc(Oc2ccccc2)cc1 | i | i | i | i | i | -4.01* | 0.00886 | 0.00587 | 0.0316 | 0.00694 | 0.0165* | 0.0109
CCCCn1c(=S)[nH]c2ccc(N3CCOCC3)cc2c1=O | i | i | i | i | i | 12* | 0.0143* | 0.0308* | 0.034 | 0.03* | 0.0319* | 0.0163*
